Results reported in ChEMBL document CHEMBL3751694, “1-Piperazinylphthalazines as potential VEGFR-2 inhibitors and anticancer agents: Synthesis and in vitro biological evaluation” (Eur J Med Chem, 2016).

Tests used:
Format in all cases: functional
NCI-H522 = experiment: Growth inhibition of human NCI-H522 cells at 10 uM after 48 hrs by SRB method; conditions: NCI-H522, 48 h, read-out: GI
In short: (§1)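 NCI 56-line primary screen at a single 10^-5 M concentration. Cells grown in RPMI 1640 with 5% FBS and 2 mM L-glutamine, plated at 5000–40,000 cells/well, then preincubated for 24 h. Exposure was 48 h at 37 °C and 5% CO2. Adherent cells were fixed with cold TCA at 10% final, suspension cells at 16%. Staining used 0.4% SRB, read at 515 nm. Results are % growth inhibition relative to control.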

K562 = experiment: Growth inhibition of human K562 cells at 10 uM after 48 hrs by SRB method; conditions: K562, 48 h, read-out: GI; in short: as §1
[1] = Growth inhibition of human UO31 cells at 10 uM after 48 hrs by SRB method; conditions: UO-31, 48 h, read-out: GI
In short: (§2)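 NCI 56-line screen, single-dose primary assay at 10^-5 M. Cells grown in RPMI 1640 with 5% FBS and 2 mM L-glutamine, plated at 5000–40,000 cells/well and held 24 h at 37 °C, 5% CO2 before drug addition. Compound was given from DMSO stock, exposure 48 h, then TCA fixation and SRB staining with absorbance at 515 nm. % growth is taken relative to time-zero and untreated controls.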

T47D = experiment: Growth inhibition of human T47D cells at 10 uM after 48 hrs by SRB method; conditions: read-out: GI; in short: as §2
[2] = Growth inhibition of human […] cells at 10 uM after 48 hrs by SRB method; conditions: read-out: GI; in short: as §1
MDA-MB-468 = experiment: Growth inhibition of human MDA-MB-468 cells at 10 uM after 48 hrs by SRB method; conditions: MDA-MB-468, 48 h, read-out: GI; in short: as §1
CCRF-CEM = experiment: Growth inhibition of human CCRF-CEM cells at 10 uM after 48 hrs by SRB method; conditions: read-out: GI; in short: as §1
[3] = Growth inhibition of human PC3 cells at 10 uM after 48 hrs by SRB method; conditions: PC-3, 48 h, read-out: GI; in short: as §1
[4] = Growth inhibition of human UACC62 cells at 10 uM after 48 hrs by SRB method; conditions: UACC-62, 48 h, read-out: GI; in short: as §2
SR = experiment: Growth inhibition of human SR cells at 10 uM after 48 hrs by SRB method; conditions: read-out: GI; in short: as §1
[5] = Growth inhibition of human MOLT4 cells at 10 uM after 48 hrs by SRB method; conditions: MOLT-4, 48 h, read-out: GI; in short: as §1
A549 = experiment: Growth inhibition of human A549 cells at 10 uM after 48 hrs by SRB method; conditions: A549, 48 h, read-out: GI; in short: as §1
SK-MEL-5 = experiment: Growth inhibition of human SK-MEL-5 cells at 10 uM after 48 hrs by SRB method; conditions: SK-MEL-5, 48 h, read-out: GI; in short: as §1
MCF7 = experiment: Growth inhibition of human MCF7 cells at 10 uM after 48 hrs by SRB method; conditions: MCF7, 48 h, read-out: GI; in short: as §1
A498 = experiment: Growth inhibition of human A498 cells at 10 uM after 48 hrs by SRB method; conditions: A498, 48 h, read-out: GI; in short: as §1
[6] = Growth inhibition of human IGROV1 cells at 10 uM after 48 hrs by SRB method; conditions: IGROV-1, 48 h, read-out: GI; in short: as §1
[7] = Growth inhibition of human HL-60(TB) cells at 10 uM after 48 hrs by SRB method; conditions: HL-60, 48 h, read-out: GI
In short: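 NCI single-dose primary screen at 10^-5 M, 48 h exposure. Cells grown in RPMI 1640 with 5% FBS and 2 mM L-glutamine. Suspension cells fixed in situ with TCA (final 16%), stained with SRB, absorbance read at 515 nm. Percent growth inhibition calculated against time-zero and untreated control plates.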

[8] = Growth inhibition of human HOP92 cells at 10 uM after 48 hrs by SRB method; conditions: HOP-92, 48 h, read-out: GI; in short: as §1
[9] = Growth inhibition of human UACC257 cells at 10 uM after 48 hrs by SRB method; conditions: UACC-257, 48 h, read-out: GI; in short: as §2
SK-MEL-2 = experiment: Growth inhibition of human SK-MEL-2 cells at 10 uM after 48 hrs by SRB method; conditions: SK-MEL-2, 48 h, read-out: GI; in short: as §1
[10] = Growth inhibition of human TK10 cells at 10 uM after 48 hrs by SRB method; conditions: TK-10, 48 h, read-out: GI; in short: as §2
NCI-H226 = experiment: Growth inhibition of human NCI-H226 cells at 10 uM after 48 hrs by SRB method; conditions: NCI-H226, 48 h, read-out: GI; in short: as §1
[11] = Growth inhibition of human COLO205 cells at 10 uM after 48 hrs by SRB method; conditions: COLO 205, 48 h, read-out: GI; in short: as §1
[12] = Growth inhibition of human HCT116 cells at 10 uM after 48 hrs by SRB method; conditions: HCT-116, 48 h, read-out: GI; in short: as §1
[13] = Growth inhibition of human Caki1 cells at 10 uM after 48 hrs by SRB method; conditions: CAKI-1, 48 h, read-out: GI; in short: as §1
MDA-MB-231 = experiment: Growth inhibition of human MDA-MB-231 cells at 10 uM after 48 hrs by SRB method; conditions: MDA-MB-231, 48 h, read-out: GI; in short: as §1
[14] = Growth inhibition of human OVCAR8 cells at 10 uM after 48 hrs by SRB method; conditions: OVCAR-8, 48 h, read-out: GI; in short: as §1
[15] = Growth inhibition of human OVCAR3 cells at 10 uM after 48 hrs by SRB method; conditions: OVCAR-3, 48 h, read-out: GI; in short: as §1
NCI/ADR-RES = experiment: Growth inhibition of human NCI/ADR-RES cells at 10 uM after 48 hrs by SRB method; conditions: read-out: GI; in short: as §1
[16] = Growth inhibition of human BT549 cells at 10 uM after 48 hrs by SRB method; conditions: BT-549, 48 h, read-out: GI; in short: as §1
HT-29 = experiment: Growth inhibition of human HT-29 cells at 10 uM after 48 hrs by SRB method; conditions: HT-29, 48 h, read-out: GI; in short: as §1

SMILES | inhibition of growth at 10 µM (NCI-H522) [%] | inhibition of growth at 10 µM (K562) [%] | inhibition of growth at 10 µM [1] [%] | inhibition of growth at 10 µM (T47D) [%] | inhibition of growth at 10 µM [2] [%] | inhibition of growth at 10 µM (MDA-MB-468) [%] | inhibition of growth at 10 µM [3] [%] | inhibition of growth at 10 µM (SR) [%] | inhibition of growth at 10 µM [5] [%] | inhibition of growth at 10 µM (SK-MEL-5) [%] | inhibition of growth at 10 µM (A498) [%] | inhibition of growth at 10 µM [7] [%] | inhibition of growth at 10 µM [8] [%] | also measured
COc1ccc(C(=O)CN2CCN(c3nnc(-c4ccccc4)c4ccccc34)CC2)cc1 | 35 | 30 | 35 | 36 | 32 |  |  |  |  |  |  |  |  | 
COc1ccc(NC(=O)CN2CCN(c3nnc(-c4ccccc4)c4ccccc34)CC2)cc1 | 30 |  |  | 55 |  | 37 |  |  |  |  |  |  |  | 
O=C(CN1CCN(c2nnc(-c3ccccc3)c3ccccc23)CC1)Nc1cccc(C(F)(F)F)c1 | 53 | 38 |  | 59 | 46 | 60 | 40 | 55 | 52 | 41 | 32 |  |  | inhibition of growth at 10 µM (CCRF-CEM): 31%; inhibition of growth at 10 µM [4]: 41%; inhibition of growth at 10 µM (A549): 34%; inhibition of growth at 10 µM (MCF7): 41%
O=C(CN1CCN(c2nnc(-c3ccccc3)c3ccccc23)CC1)Nc1ccccc1Cl | 42 | 33 | 37 | 58 | 48 | 43 | 45 | 36 | 31 |  |  | 40 | 31 | inhibition of growth at 10 µM [6]: 46%; inhibition of growth at 10 µM [9]: 30%
O=C(CN1CCN(c2nnc(-c3ccccc3)c3ccccc23)CC1)Nc1ccc(Cl)cc1 | 53 | 30 | 34 | 57 | 40 | 53 | 32 | 40 | 41 |  | 36 | 30 |  | inhibition of growth at 10 µM (SK-MEL-2): 33%
COc1ccc(-c2csc(NC(=O)CN3CCN(c4nnc(-c5ccccc5)c5ccccc45)CC3)n2)cc1 | 34 | 48 | 48 | 82 | 50 | 58 | 47 | 44 | 62 | 46 | 43 | 40 |  | inhibition of growth at 10 µM (CCRF-CEM): 34%; inhibition of growth at 10 µM [10]: 32%; inhibition of growth at 10 µM (A549): 34%; inhibition of growth at 10 µM (NCI-H226): 36%; inhibition of growth at 10 µM [11]: 40%; inhibition of growth at 10 µM [12]: 32%; inhibition of growth at 10 µM [13]: 33%; inhibition of growth at 10 µM (MDA-MB-231): 42%
O=C(CN1CCN(c2nnc(-c3ccccc3)c3ccccc23)CC1)Nc1c(Cl)cccc1Cl | 34 | 43 | 38 | 60 | 48 | 43 | 34 | 40 | 42 | 44 |  | 38 | 47 | inhibition of growth at 10 µM [14]: 35%; inhibition of growth at 10 µM (NCI-H226): 30%
N#Cc1ccc(NC(=O)CN2CCN(c3nnc(-c4ccccc4)c4ccccc34)CC2)cc1 | 37 | 34 | 49 | 64 | 39 | 50 |  | 36 | 43 | 47 | 44 | 30 | 40 | inhibition of growth at 10 µM [4]: 32%; inhibition of growth at 10 µM [11]: 32%; inhibition of growth at 10 µM [13]: 34%; inhibition of growth at 10 µM (MCF7): 30%; inhibition of growth at 10 µM [9]: 30%
O=C(CN1CCN(c2nnc(-c3ccccc3)c3ccccc23)CC1)Nc1nccs1 | 41 | 36 | 40 | 64 | 51 | 59 | 38 | 31 | 39 | 36 |  | 38 | 35 | inhibition of growth at 10 µM (CCRF-CEM): 30%; inhibition of growth at 10 µM [4]: 37%; inhibition of growth at 10 µM [15]: 38%; inhibition of growth at 10 µM (NCI/ADR-RES): 32%
CC(=O)c1sc(NC(=O)CN2CCN(c3nnc(-c4ccccc4)c4ccccc34)CC2)nc1C | 41 |  | 43 | 81 | 45 | 49 | 53 | 49 | 52 | 33 | 45 |  | 70 | inhibition of growth at 10 µM [6]: 40%; inhibition of growth at 10 µM [11]: 30%; inhibition of growth at 10 µM [16]: 34%; inhibition of growth at 10 µM (HT-29): 31%; inhibition of growth at 10 µM (MDA-MB-231): 41%
O=C(CN1CCN(c2nnc(-c3ccccc3)c3ccccc23)CC1)c1ccc(Cl)cc1 | 57 | 33 |  | 41 |  | 38 |  |  | 30 |  |  |  |  | 
